Several values for one entry are separate records, joined by “and”; a condition that tells them apart may be missing. Equal entries are not always repeated. Where two headings read alike, the source gives them in different places.
Columns and labels:
P. falciparum Dd2 = assay: P. falciparum growth inhibition assay, [3H] hypoxanthine incorporation, Dd2 line; assay type: cell-based; details: Plasmodium falciparum, DD2, read-out: P. falciparum IC50 Dd2
[1] = system: Neonatal foreskin fibroblast (NFF) cells; assay: NFF cytotoxicity assay; assay type: cell-based; details: Homo sapiens, 72 h, read-out: Mammalian cell IC50 NFF
[2] = system: tetra-acetylated histone H4 in P. falciparum 3D7 trophozoites; assay: Protein hyperacetylation assay, Western blot, anti-tetra-acetyl histone H4; assay type: cell-based, Plasmodium falciparum; details: 3× IC50, 3 h; for Hyperacetylation, anti-(tetra) acetyl H4 antibody (words): vs vehicle control
In short: (§1)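 Synchronous trophozoite-stage 3D7-infected erythrocytes (3–5% parasitemia, 5% haematocrit) were exposed for 3 h, with controls of 0.05% DMSO vehicle, chloroquine and a reference HDAC inhibitor. Lysis used 0.15% saponin, then PBS washes, SDS-PAGE and PVDF blotting. Rabbit primaries ran overnight at 4 °C: tetra-acetyl H4 1:2000, H3K9 1:1000, H3 N-terminus 1:500. Membranes were stripped at pH 2 and reprobed with anti-RAP2. Densitometry was RAP2-normalised and expressed as fold change vs vehicle (=1).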

HEK293 cells = assay: HEK293 cytotoxicity assay; assay type: cell-based; details: read-out: Mammalian cell IC50 HEK 293
[3] = system: asexual-stage P. falciparum; assay: P. falciparum asexual-stage growth inhibition, line not specified or both lines; assay type: cell-based, Plasmodium falciparum; details: for IC50 / IC90: Plasmodium falciparum; for IC50: 3D7|DD2, read-out: IC50 against 3D7 and Dd2 P. falciparum lines; for IC90: in Homo sapiens, read-out: P. falciparum IC90; for P. falciparum SI (Selectivity Index): mammalian cell IC50/P. falciparum IC50, larger values indicate greater parasite selectivity
recombinant PfHDAC1 = target: T1, recombinant PfHDAC1 (Plasmodium falciparum, UniProt Q7K6A1); assay: Deacetylase activity assay, recombinant PfHDAC1; assay type: biochemical; details: mean (±SD) of two independent assays; for inhibition at 1 µM: read-out: PfHDAC1 % inhibition at 1 μM, 1 μM
T1 sequence (Q7K6A1 1-449): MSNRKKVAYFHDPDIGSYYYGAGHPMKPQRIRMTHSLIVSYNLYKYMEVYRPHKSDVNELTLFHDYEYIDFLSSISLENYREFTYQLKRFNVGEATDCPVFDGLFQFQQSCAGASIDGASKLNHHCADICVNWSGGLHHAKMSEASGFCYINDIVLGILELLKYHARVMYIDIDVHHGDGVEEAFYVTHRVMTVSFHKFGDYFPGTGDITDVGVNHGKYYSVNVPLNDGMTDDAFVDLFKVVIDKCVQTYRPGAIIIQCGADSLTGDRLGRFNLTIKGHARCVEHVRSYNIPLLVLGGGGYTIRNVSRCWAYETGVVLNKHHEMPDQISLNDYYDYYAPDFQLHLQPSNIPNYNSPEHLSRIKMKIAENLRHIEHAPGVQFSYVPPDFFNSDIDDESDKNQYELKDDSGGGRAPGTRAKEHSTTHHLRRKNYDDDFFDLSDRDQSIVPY
In short: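 Recombinant PfHDAC1 (32 ng/ml) was incubated with test compound or control at 1 μM, or with vehicle (0.5% DMSO). Ac-RGK(Ac)-AMC fluorogenic substrate was added for 1 h at 37 °C, then activator solution for 10 min at room temperature. Fluorescence (ex 350–380/em 440–460 nm) was read within 60 min. Percent inhibition was calculated versus DMSO controls from two independent assays, each in duplicate.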

[4] = system: sexual stage P. falciparum gametocytes; details: ref Sun et al., 2014, cited from earlier work; for IC50: read-out: Sexual stage P. falciparum gametocytes IC50
[5] = system: acetyl histone H3 lysine 9 in P. falciparum 3D7 trophozoites; assay: Protein hyperacetylation assay, Western blot, anti-acetyl histone H3 lysine 9; assay type: cell-based, Plasmodium falciparum; details: 3× IC50, 3 h
In short: as §1

[6] = system: T. b. brucei 427 bloodstream trypanosomes; assay: T. b. brucei growth inhibition assay; assay type: cell-based, Trypanosoma brucei brucei; details: for IC50: read-out: T. b. brucei IC50; for IC90: in Homo sapiens, read-out: T. b. brucei IC90; for T. b. brucei SI (Selectivity Index): mammalian cell IC50/T. brucei IC50
P. falciparum 3D7 = assay: microbe, parasite or virus in culture; assay type: cell-based; details: Plasmodium falciparum, 3D7, read-out: P. falciparum IC50 3D7
early stage gametocytes = details: read-out: Early stage gametocytes IC50; ref Trenholme et al., 2014; cited from earlier work
late stage gametocytes = details: read-out: Late stage gametocytes IC50; ref Trenholme et al., 2014; cited from earlier work
T. b. brucei = details: read-out: T. b. brucei growth IC50; ref Carrillo et al., 2015; cited from earlier work
[7] = system: acetyl histone H3 N-terminus in P. falciparum 3D7 trophozoites; assay: Protein hyperacetylation assay, Western blot, anti-acetyl histone H3 N-terminus; assay type: cell-based, Plasmodium falciparum; details: 3× IC50, 3 h
In short: as §1

P. falciparum = details: read-out: P. falciparum in vitro growth IC50; ref Patel et al., 2009; cited from earlier work
[8] = HEK293 cytotoxicity assay; assay type: cell-based; details: human, HEK293 cells

| Compound | IC50 (P. falciparum Dd2) [nM] | IC50 [1] [nM] | Hyperacetylation, anti-(tetra) acetyl H4 antibody (words) [2] | IC50 (HEK293 cells; Homo sapiens, HEK293, 48 h) [nM] | IC90 [3] [nM] | P. falciparum SI (Selectivity Index) [3] | inhibition at 1 µM (recombinant PfHDAC1) [%] | IC50 ([6]; Trypanosoma brucei, 48 h) [nM] | IC90 ([6]; Trypanosoma brucei) [nM] | T. b. brucei SI (Selectivity Index) [6] | IC50 (P. falciparum 3D7) [nM] | Times less active against T.b. brucei than P. falciparum [6] [times] | other results |
| --- | --- | --- | --- | --- | --- | --- | --- | --- | --- | --- | --- | --- | --- |
| C/C=C1\NC(=O)[C@H]2CSSCC/C=C/[C@H](CC(=O)N[C@H](C(C)C)C(=O)N2)OC(=O)[C@H](C(C)C)NC1=O [Romidepsin, romidepsin] | 130 | 1 | caused hyperacetylation | < 5 | 180 | <1 | 48.3 ± 39.3 | 35 | 100 | <1 | 90 |  | IC50 [3]: < 200 nM; IC50 [4]: 640 nM; Selectivity for gametocytes compared to the mammalian cell line HepG2 [4]: > 10 fold; Fold increase in hyperacetylation, anti-histone H3 lysine 9 antibody ([5]; vs vehicle control): 5–6 fold |
| N=C(N)c1ccc(OCCCCCOc2ccc(C(=N)N)cc2)cc1 [Pentamidine] |  |  |  | > 690 |  |  |  | 4 |  | >173 |  |  |  |
| CC(/C=C/C(=O)NO)=C\[C@@H](C)C(=O)c1ccc(N(C)C)cc1 [TSA, trichostatin A] |  |  |  |  |  |  |  |  |  |  |  |  | IC50 (early stage gametocytes): 90 nM; IC50 (late stage gametocytes): 70 nM; PfHDAC1 % inhibition at 1 μM (recombinant PfHDAC1; 1 μM): ~100% and 98.9 ± 1.5% |
| O=C(/C=C/c1cccc(S(=O)(=O)Nc2ccccc2)c1)NO [Belinostat, belinostat] | 130 | 2370 | caused hyperacetylation | 1420 | 120 | 11–40 | 78.5 ± 4.7 | 2610 | 3640 | <1 | 60 | ~100 | Fold increase in acetylation signal, anti-(tetra) acetyl H4 antibody ([2]; relative density vs DMSO control, normalised to RAP2): > 1.3 fold; IC50 (T. b. brucei): 2200 nM; IC50 [3]: < 200 nM |
| CC(=O)NCC(=O)O.CC(=O)NCC(=O)O.N=C(N)c1ccc(N=NNc2ccc(C(=N)N)cc2)cc1 [Diminazene aceturate, diminazene aceturate] |  |  |  |  |  |  |  |  |  | >617 |  |  | IC50 (HEK293 cells; 48 h exposure, resazurin): > 37000 nM; IC50 ([6]; 427 bloodstream form, 48 h exposure): 60 nM |
| Cc1[nH]c2ccccc2c1CCNCc1ccc(/C=C/C(=O)NO)cc1 [Panobinostat, panobinostat] | 30 | 70 | did not increase acetylation |  | 10 |  | ~100 | 1690 | 3280 |  | 10 | ~100 | Hyperacetylation, anti-(tetra) acetyl H4 antibody (words) ([2]; listed as panobinostat): did not result in hyperacetylation; IC50 (T. b. brucei): 1600 nM; Hyperacetylation, anti-histone H3 N-terminus antibody [7]: did not increase acetylation; IC50 [4]: 940 nM; Hyperacetylation, anti-histone H3 lysine 9 antibody [5]: cause hyperacetylation; IC50 (P. falciparum): ~20 nM |
| CCN(CC)CCCC(C)Nc1ccnc2cc(Cl)ccc12 (stereo not drawn) [Chloroquine, chloroquine] | 80 | 48900 | did not result in hyperacetylation |  |  | 612–4893 |  | 9920 |  | 5 | 10 |  |  |
| O=C(CCCCCCC(=O)Nc1ccccc1)NO [Vorinostat, suberoylanilide hydroxamic acid] |  |  |  |  |  |  | 59.8 ± 12.7 |  | 18700 |  |  | ~100 | IC50 (late stage gametocytes): 810 nM |
| COc1ccc(C[C@H](N)C(=O)N[C@H]2[C@@H](O)[C@H](n3cnc4c(N(C)C)ncnc43)O[C@@H]2CO)cc1 [Puromycin, puromycin] |  |  |  |  |  |  |  |  |  |  |  |  | IC50 at 48 h [8]: 797 nM |

From publication PMC4506969 (International Journal for Parasitology: Drugs and Drug …, 2015)
